Assay results as given in ChEMBL document CHEMBL4350999, “Enhanced tumor retention of NTSR1-targeted agents by employing a hydrophilic cysteine cathepsin inhibitor” (Eur J Med Chem, 2019).
Activity calls are given as the source filed them. The calls are words filed in the database; no cut-off is given here.

Experiments:
[1] = Drug excretion in SCID mouse xenografted with human HT-29 cells pretreated for 1 hr with colchicine at 1 mg/kg, ip followed by 177Lu labelled compound at 0.37 MBq/mouse, iv measured at 24 hrs by gamma counter analysis; assay type: ADME, organism-based; conditions: in vivo
Summary of the method: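 Female SCID mice bearing s.c. flank HT-29 xenografts (5 × 10^6 cells in Matrigel, ~80 mm3). Given 10 μCi (0.37 MBq) 177Lu conjugate i.v. by tail vein; groups sacrificed at 4, 24, 72 h. Tissues weighed and gamma-counted as %ID/g, excretion as %ID; n = 5, mean ± SD. Blocking arms: colchicine 1 mg/kg i.p. beforehand, or D-lysine 40 mg/kg co-injected.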

[2] = Drug uptake in lung of SCID mouse xenografted with human HT-29 cells using 177Lu labelled compound at 0.37 MBq/mouse, iv co-treated with D-lysine at 40 mg/kg measured at 24 hrs by gamma counter analysis; assay type: ADME, organism-based; conditions: in vivo
Summary of the method: (§1)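 Female SCID mice bore s.c. HT-29 xenografts (5 × 10^6 cells in Matrigel, about 80 mm3). D-lysine 40 mg/kg was co-injected i.v. with 10 μCi (0.37 MBq) of purified 177Lu-conjugate. Tissues were harvested at 24 h, weighed and gamma-counted, reported as %ID/g; mean ± SD, n = 5.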

[3] = Drug uptake in muscle of SCID mouse xenografted with human HT-29 cells using 177Lu labelled compound at 0.37 MBq/mouse, iv co-treated with D-lysine at 40 mg/kg measured at 24 hrs by gamma counter analysis; assay type: ADME, organism-based, Muscle tissue; conditions: in vivo; summary of the method: as §1
[4] = Ratio of drug uptake in SCID mouse xenograted with human HT-29 cells assessed as tumour retention to drug uptake in spleen of SCID mouse xenografted with human HT-29 cells cotreated with D-lysine at 40 mg/kg measured after 24 hrs using 177Lu labelled compound; assay type: ADME, organism-based, Tumor/Spleen; conditions: in vivo
[5] = biological target: Cathepsin B (Homo sapiens, UniProt P07858); experiment: Binding affinity to human liver cathepsin B assessed as protein-conjugate adduct formation at 0.74 MBq incubated for 30 mins in presence of E-64 using 177Lu labelled compound by SDS-PAGE analysis; conditions: 0.74 M
Summary of the method: (§2)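 Purified human liver CatB or CatL (3 nM) in 50 mM sodium acetate/1 mM EDTA pH 5.0 incubated 30 min with 177Lu conjugate (500,000 cpm) in Tris/MgCl2/DTT buffer pH 5.5, alone or with E-64 (10 μM) or N1 (20 μM). Mixtures heated 85 °C 2 min, run on 16% tris-glycine gel at 110 V for 90 min, and read by phosphor autoradiography.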

[6] = Drug localization in endolysosomal compartment of human HT-29 cells assessed as co-localization efficiency at 5 uM incubated for 2 hrs and measured over 24 hrs using natEu labelled compound by lysotracker green staining based confocal microscopic analysis relative to control; assay type: ADME, subcellular; conditions: ht-29, 5 µM
Summary of the method: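 HT-29 cells (1.25 × 10^5/well) loaded with natEu conjugate (5 μM), washed, then chased in fresh medium up to 24 h. Lysotracker Green (100 nM) applied 2 h before each read; cells fixed and imaged confocally at 405/488 nm. Per-cell mean fluorescence and Lysotracker co-localization quantified.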

[7] = Drug uptake in brain of SCID mouse xenografted with human HT-29 cells using 177Lu labelled compound at 0.37 MBq/mouse, iv co-treated with D-lysine at 40 mg/kg measured at 24 hrs by gamma counter analysis; assay type: ADME, organism-based; conditions: in vivo; summary of the method: as §1
[8] = biological target: T1, Procathepsin L (Homo sapiens, UniProt P07711); experiment: Binding affinity to human liver cathepsin L assessed as protein-conjugate adduct formation at 0.74 MBq incubated for 30 mins in presence of E-64 using 177Lu labelled compound by SDS-PAGE analysis; conditions: 0.74 M; summary of the method: as §2
[9] = biological target: T1, Procathepsin L; experiment: Binding affinity to cathepsin L in human HT-29 cells assessed as intracellular adduct formation at 0.74 MBq incubated for 4 hrs in presence of E-64 using 177Lu labelled compound by SDS-PAGE analysis; assay type: cell-based; set-up: dose or concentration left out as unconfirmed
Summary of the method: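 HT-29 cells (1 × 10^6/well) incubated 4 h at 37 °C with 177Lu conjugate (20 μCi, 0.74 MBq) in 1 mL medium, with or without E-64 (10 μM) or NTSR1 peptide N1 (20 μM). Cells washed and refed; at set times cells pooled, RIPA-lysed with protease inhibitor. Lysates heated 85 °C 2 min, run on 16% tris-glycine SDS-PAGE, and phosphor autoradiography taken after 72 h exposure.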

[10] = Ratio of drug uptake in SCID mouse xenograted with human HT-29 cells assessed as tumour retention to drug uptake in blood of SCID mouse xenografted with human HT-29 cells cotreated with D-lysine at 40 mg/kg measured after 24 hrs using 177Lu labelled compound; assay type: ADME, organism-based, Tumor/Blood
Summary of the method: (§3)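 HT-29 s.c. xenografts in female SCID mice. 177Lu conjugate given i.v. by tail vein at 10 μCi (0.37 MBq)/mouse, co-injected with D-lysine 40 mg/kg. Tissues were taken at 24 h, weighed and gamma counted. Uptake expressed as %ID/g (n = 5, mean ± SD); tumor-to-tissue ratios derived from these values.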

[11] = Drug uptake in bone of SCID mouse xenografted with human HT-29 cells using 177Lu labelled compound at 0.37 MBq/mouse, iv co-treated with D-lysine at 40 mg/kg measured at 24 hrs by gamma counter analysis; assay type: ADME, organism-based, Bone element; conditions: in vivo; summary of the method: as §1
[12] = Ratio of drug uptake in SCID mouse xenograted with human HT-29 cells assessed as tumour retention to drug uptake in small intestine of SCID mouse xenografted with human HT-29 cells cotreated with D-lysine at 40 mg/kg measured after 24 hrs using 177Lu labelled compound; assay type: ADME, organism-based, Tumor/Small intestine; conditions: in vivo
[13] = Drug uptake in large intestine of SCID mouse xenografted with human HT-29 cells pretreated for 1 hr with colchicine at 1 mg/kg, ip followed by 177Lu labelled compound at 0.37 MBq/mouse, iv measured at 24 hrs by gamma counter analysis; assay type: ADME, organism-based; conditions: in vivo
Summary of the method: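 HT-29 flank xenografts in female SCID mice (5 × 10^6 cells in Matrigel, about 80 mm3). Colchicine 1 mg/kg was given i.p. before a tail-vein injection of 10 μCi (0.37 MBq) of purified 177Lu-conjugate. Tissues were taken at 24 h, weighed and gamma-counted as %ID/g; mean ± SD, n = 5.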

[14] = Drug retention in tumor of mouse xenografted with human HT-29 cells assessed as tissue-conjugate adduct formation at 29.6 MBq co-treated with D-lysine at 40 mg/kg measured after 72 hrs using 177Lu labelled compound by SDS-PAGE analysis; assay type: ADME, organism-based, Neoplasm; conditions: in vivo
[15] = Drug retention in kidney lysates of mouse xenografted with human HT-29 cells assessed as macromolecule associated radioactivity at 29.6 MBq measured after 72 hrs using 177Lu labelled compound by gamma counter analysis relative to control; assay type: ADME, tissue-based; conditions: in vivo
Summary of the method: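 HT-29 xenograft mice given 800 μCi (29.6 MBq) 177Lu conjugate i.v. and killed at 72 h. Tumor, liver and kidney homogenized in RIPA with protease inhibitor and supernatants run on SDS-PAGE autoradiography. Other supernatant aliquots filtered through 10 kDa MWCO devices to give the % macromolecule-associated radioactivity; n = 3.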

[16] = Ratio of drug uptake in SCID mouse xenograted with human HT-29 cells assessed as tumour retention to drug uptake in kidney of SCID mouse xenografted with human HT-29 cells cotreated with D-lysine at 40 mg/kg measured after 24 hrs using 177Lu labelled compound; assay type: ADME, organism-based, Tumor/Kidney; conditions: in vivo; summary of the method: as §3

T1 sequence (P07711 114-333 limits assumed): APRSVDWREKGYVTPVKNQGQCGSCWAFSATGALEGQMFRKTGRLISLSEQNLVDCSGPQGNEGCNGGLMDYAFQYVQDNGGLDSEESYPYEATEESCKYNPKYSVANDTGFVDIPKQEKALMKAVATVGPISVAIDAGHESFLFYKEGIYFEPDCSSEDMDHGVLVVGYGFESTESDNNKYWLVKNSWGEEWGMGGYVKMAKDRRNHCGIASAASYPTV

- Drug excretion [1]: 85 %ID
- Drug uptake [2]: 0.41 % ID/g
- Drug uptake [3]: 0.07 % ID/g
- Ratio [4]: 8
- Activity [5]: inactive
- Drug uptake [6]: 60%
- Drug uptake [7]: 0.02 % ID/g
- Activity [8]: inactive
- Activity [9]: Active
- Kp at 24 h [10]: 299
- Drug uptake [11]: 0.6 % ID/g
- Ratio [12]: 4
- Drug uptake [13]: 0.67 % ID/g
- Drug uptake [14]: Active
- Drug uptake [15]: 80%
- Ratio [16]: 0.2
SMILES: Cc1cc(O)cc(C)c1C[C@H](NC(=O)[C@@H]1CCCN1C(=O)[C@H](CCCNC(=N)N)NC(=O)[C@H](CCCNC(=N)N)N(C)C(=O)[C@@H]1CCCN1C(=O)[C@H](CCCCN)NC(=O)[C@@H](CO)NC(=O)[C@@H](CO)NC(=O)[C@@H](CO)NC(=O)[C@H](Cc1cn(CCNC(=O)[C@H](CCCNC(=N)N)NC(=O)[C@H](CC(C)C)NC(=O)C2OC2C(=O)O)nn1)NC(=O)CN1CCN(CC(=O)O)CCN(CC(=O)O)CCN(CC(=O)O)CC1)C(=O)N[C@H](C(=O)N[C@@H](CC(C)C)C(=O)O)C(C)(C)C (stereo partly specified)
